# In ChEMBL document CHEMBL1667760, “Synthesis and biological evaluation of 3,5-diaryl isoxazoline/isoxazole linked 2,3-dihydroquinazolinone hybrids as anticancer agents” (2011):
# Calls of active or inactive are those of the source. No cut-off for these calls is given here.
# Legend:
# MOLT-4 = assay: Cytotoxicity against human MOLT4 cells after 48 hrs by sulforhodamine B assay; assay type: functional; settings: MOLT-4, 48 h
# Method in brief: (§1)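 Run by the NCI 60-cell-line screen. A one-dose pre-test was done first, followed by the main test over a 5-log dose range (10^-4 to 10^-8 M). Results are reported as log molar GI50 (50% net growth inhibition), TGI (total growth inhibition) and LC50 (50% net cell death), with mean-graph midpoints across all lines.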
# T47D = assay: Cytotoxicity against human T47D cells after 48 hrs by sulforhodamine B assay; assay type: functional
# Method in brief: (§2)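 NCI 60-cell-line panel screen of human tumor lines: a one-dose pre-test, then the main test over a 5-log range (10^-4–10^-8 M). GI50, TGI and LC50 are reported as log molar concentrations for 50% net growth inhibition, total growth inhibition and 50% net cell death. Mean graph midpoints are also calculated.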
# BT-549 = assay: Cytotoxicity against human BT549 cells after 48 hrs by sulforhodamine B assay; assay type: functional; settings: BT-549, 48 h; method in brief: as §1
# MCF7 [1] = assay: Cytotoxicity against human MCF7 cells after 48 hrs by sulforhodamine B assay; assay type: functional; settings: MCF7, 48 h
# Method in brief: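 Cells were grown in RPMI 1640 with 10% FBS and 2 mM L-glutamine, plated at densities set by doubling time, and pre-incubated 24 h at 37 °C, 5% CO2. Drugs were tested at 0.1, 1, 10 and 100 µM in triplicate wells for 48 h continuous exposure. Cells were fixed with 10% TCA (final) and stained with 0.4% SRB. A540 was read against a 690 nm reference, and percent growth was calculated relative to control. Experiments were repeated three times.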
# NCI-H322M = assay: Cytotoxicity against human NCI-H322M cells after 48 hrs by sulforhodamine B assay; assay type: functional; method in brief: as §1
# MCF7 [2] = assay: Cell cycle arrest in human MCF7 cells assessed as accumulation at G2/M phase at 5 uM after 24 hrs using propidium iodide staining by flow cytometry relative to control; assay type: functional
# Method in brief: (§3)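 MCF-7 cells were seeded at 5×10^5 per 60 mm dish and grown 24 h. They were then exposed to 5 uM compound for a further 24 h, with untreated control cells alongside. Cells were trypsinised, fixed in ice-cold 70% ethanol (4 °C, 30 min), treated with 1 mg/ml RNase A (37 °C, 30 min) and stained with propidium iodide/citrate/Triton solution. DNA content was read by flow cytometry on 20,000 events.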
# TK-10 = assay: Cytotoxicity against human TK10 cells after 48 hrs by sulforhodamine B assay; assay type: functional; settings: TK-10, 48 h; method in brief: as §2
# SW-620 = assay: Cytotoxicity against human SW620 cells after 48 hrs by sulforhodamine B assay; assay type: functional; settings: SW-620, 48 h; method in brief: as §2
# 786-0 = assay: Cytotoxicity against human 786-0 cells after 48 hrs by sulforhodamine B assay; assay type: functional; settings: 786-0, 48 h; method in brief: as §1
# MCF7 [3] = assay: Cell cycle arrest in human MCF7 cells assessed as accumulation at G0 phase at 5 uM after 24 hrs using propidium iodide staining by flow cytometry relative to control; assay type: functional; method in brief: as §3
# SR = assay: Cytotoxicity against human SR cells after 48 hrs by sulforhodamine B assay; assay type: functional; method in brief: as §2
# OVCAR-3 = assay: Cytotoxicity against human OVCAR3 cells after 48 hrs by sulforhodamine B assay; assay type: functional; settings: OVCAR-3, 48 h; method in brief: as §1
# MDA-MB-435 = assay: Cytotoxicity against human MDA-MB-435 cells after 48 hrs by sulforhodamine B assay; assay type: functional; settings: MDA-MB-435, 48 h; method in brief: as §1
# MCF7 [4] = assay: Cytotoxicity against human MCF7 cells at 5 uM after 24 hrs by MTT assay
# EKVX = assay: Cytotoxicity against human EKVX cells after 48 hrs by sulforhodamine B assay; assay type: functional
# Method in brief: (§4)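 Run by the NCI 60 human tumour cell line screen. A one-dose pre-test across sixty lines came first. The main test then used a 5-log dose range (10^-4–10^-8 M). Values derived per cell line were GI50 (log molar concentration for 50% net growth inhibition), TGI (total growth inhibition) and LC50 (50% net cell death).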
# NCI/ADR-RES = assay: Cytotoxicity against human NCI/ADR-RES cells after 48 hrs by sulforhodamine B assay; assay type: functional; method in brief: as §1
# [5] = Cytotoxicity against human […] cells after 48 hrs by sulforhodamine B assay; assay type: functional; method in brief: as §1
# MCF7 [6] = assay: Cell cycle arrest in human MCF7 cells assessed as accumulation at S phase at 5 uM after 24 hrs using propidium iodide staining by flow cytometry relative to control; assay type: functional; method in brief: as §3
# UACC-62 = assay: Cytotoxicity against human UACC62 cells after 48 hrs by sulforhodamine B assay; assay type: functional; settings: UACC-62, 48 h; method in brief: as §2
# Malme-3M = assay: Cytotoxicity against human MALME-3M cells after 48 hrs by sulforhodamine B assay; assay type: functional; method in brief: as §4
# HCC 2998 = assay: Cytotoxicity against human HCC2998 cells after 48 hrs by sulforhodamine B assay; assay type: functional; settings: HCC 2998, 48 h; method in brief: as §1
# SK-MEL-28 = assay: Cytotoxicity against human SK-MEL-28 cells after 48 hrs by sulforhodamine B assay; assay type: functional; settings: SK-MEL-28, 48 h; method in brief: as §1
# OVCAR-4 = assay: Cytotoxicity against human OVCAR4 cells after 48 hrs by sulforhodamine B assay; assay type: functional; settings: OVCAR-4, 48 h; method in brief: as §1
# MCF7 [7] = assay: Reduction of CDK1 expression in human MCF7 cells at 5 uM after 24 hrs by Western blotting; assay type: functional, cell-based
# Method in brief: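 MCF-7 cells, kept in DMEM with 10% fetal calf serum at 37 °C under 5% CO2, treated 24 h. Lysis in ice-cold RIPA with protease inhibitors; Bradford quantitation; 30 µg protein per lane on 12% SDS-PAGE, then PVDF. Primary antibodies (1:500) at 4 °C overnight; HRP secondary (1:2000); chemiluminescence detection; β-actin loading control.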
# HOP-92 = assay: Cytotoxicity against human HOP92 cells after 48 hrs by sulforhodamine B assay; assay type: functional; settings: HOP-92, 48 h; method in brief: as §1
# [8] = read-out: pLC50 (the source's name) (converted)
structure (smiles),measurement,setting,value
COc1cc(C2NC(=O)c3ccccc3N2)ccc1OCCCCCOc1c(OC)cc(C2=NOC(c3cc(OC)c(OC)c(OC)c3)C2)cc1OC (configuration not stated),GI50,MOLT-4,0.479 µM
same,CC50,MOLT-4; [8],> 100 µM
same,TGI,MOLT-4; read-out: pTGI,> 100 µM
same,GI50,T47D,0.191 µM
same,CC50,T47D; [8],> 100 µM
same,TGI,T47D; read-out: pTGI,> 100 µM
same,CC50,BT-549; [8],> 100 µM
same,TGI,BT-549; read-out: pTGI,> 100 µM
same,GI50,MCF7 [1],0.282 µM
same,CC50,MCF7 [1]; [8],> 100 µM
same,TGI,MCF7 [1]; read-out: pTGI,> 100 µM
same,GI50,NCI-H322M,> 100 µM
same,CC50,NCI-H322M; [8],> 100 µM
same,TGI,NCI-H322M; read-out: pTGI,> 100 µM
same,Activity,MCF7 [2],43.9%
same,GI50,TK-10,> 100 µM
same,CC50,TK-10; [8],> 100 µM
same,TGI,TK-10; read-out: pTGI,> 100 µM
same,GI50,SW-620,10.2 µM
same,CC50,SW-620; [8],> 100 µM
same,TGI,SW-620; read-out: pTGI,> 100 µM
same,GI50,786-0,23.4 µM
same,CC50,786-0; [8],> 100 µM
same,TGI,786-0; read-out: pTGI (converted),61.7 µM
same,Activity,MCF7 [3],1.57%
same,GI50,SR,0.955 µM
same,CC50,SR; [8],> 100 µM
same,TGI,SR; read-out: pTGI,> 100 µM
same,GI50,OVCAR-3,12.9 µM
same,CC50,OVCAR-3; [8],> 100 µM
same,TGI,OVCAR-3; read-out: pTGI (converted),63.1 µM
same,GI50,MDA-MB-435,0.417 µM
same,CC50,MDA-MB-435; [8],> 100 µM
same,TGI,MDA-MB-435; read-out: pTGI,> 100 µM
same,Activity,MCF7 [4],Active
same,CC50,EKVX; [8],> 100 µM
same,TGI,EKVX; read-out: pTGI,> 100 µM
same,GI50,NCI/ADR-RES,15.1 µM
same,CC50,NCI/ADR-RES; [8],> 100 µM
same,TGI,NCI/ADR-RES; read-out: pTGI,> 100 µM
same,GI50,[5],0.0851 µM
same,CC50,[5]; [8],> 100 µM
same,TGI,[5]; read-out: pTGI (converted),2.29 µM
same,Activity,MCF7 [6],22.38%
same,GI50,UACC-62,0.257 µM
same,CC50,UACC-62; [8],> 100 µM
same,TGI,UACC-62; read-out: pTGI,> 100 µM
same,CC50,Malme-3M; [8],> 100 µM
same,TGI,Malme-3M; read-out: pTGI,> 100 µM
same,GI50,HCC 2998,19.1 µM
same,CC50,HCC 2998; [8],> 100 µM
same,TGI,HCC 2998; read-out: pTGI (converted),52.5 µM
same,GI50,SK-MEL-28,5.25 µM
same,CC50,SK-MEL-28; [8],> 100 µM
same,TGI,SK-MEL-28; read-out: pTGI,> 100 µM
same,GI50,OVCAR-4,0.355 µM
same,CC50,OVCAR-4; [8],> 100 µM
same,TGI,OVCAR-4; read-out: pTGI,> 100 µM
same,Activity,MCF7 [7],Active
same,GI50,HOP-92,60.3 µM
same,CC50,HOP-92; [8],> 100 µM
same,TGI,HOP-92; read-out: pTGI,> 100 µM
